LMPTP inh: blocks human LMPTP phosphatase; recombinant LMPTP-A, OMFP fluorogenic substrate, fluorescence intensity; P24666; AID 651560; inhibition, % at 20 µM; 0.22% of 360,000 active;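 active means compounds that cut the enzyme signal by at least half of the control window in the single-dose screen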;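 further: plate controls were DMSO wells with enzyme plus substrate for no effect and substrate without enzyme for full effect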
Target sequence (P24666 whole entry, looked up): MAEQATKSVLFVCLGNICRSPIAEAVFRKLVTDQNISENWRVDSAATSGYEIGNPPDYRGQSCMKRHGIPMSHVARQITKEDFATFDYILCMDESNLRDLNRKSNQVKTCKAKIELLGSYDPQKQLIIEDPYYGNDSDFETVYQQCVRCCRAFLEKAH
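test system = LMPTP-A | amount = 0.625 nM LMPTP-A final | reagent = fluorogenic phosphatase substrate OMFP at 400 µM final | incubation = 50 min at room temperature | benchmarks = no-enzyme low control, uninhibited high control | medium = Bis-Tris pH 6.0, DTT, detergent | signal = fluorescence intensity of OMFP turnover product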
CASP6 VEID inh: caspase-6 (human) enzyme inhibition | 0.53% of 350,000 active | AID 686996 | purified caspase-6, Z-VEID-R110 cleavage fluorescence | P55212 | inhibition, % at 12.5 µM;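 active means mean inhibition across replicates at least about 35%, with every replicate also reaching that limit, limit read from the data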;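 further: 0% = median of neutral control wells and 100% = no fluorescence left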
Target sequence (P55212 24-179 limits assumed): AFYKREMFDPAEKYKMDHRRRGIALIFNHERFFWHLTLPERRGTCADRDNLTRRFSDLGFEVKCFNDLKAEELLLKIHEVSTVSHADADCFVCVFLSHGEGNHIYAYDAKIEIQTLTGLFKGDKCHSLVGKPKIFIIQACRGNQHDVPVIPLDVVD
Target sequence (P55212 194-293 limits assumed): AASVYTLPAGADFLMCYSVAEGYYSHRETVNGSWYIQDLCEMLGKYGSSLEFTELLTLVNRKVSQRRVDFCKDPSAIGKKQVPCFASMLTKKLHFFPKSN
Scp-1 inhibitor: Scp-1 (human) phosphatase inhibition; Recombinant Scp1, phosphopeptide, malachite green phosphate absorbance; inhibition, % at 20 µM; 0.88% of 340,000 active;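 active means inhibition above about 50% at 20 µM, limit read from the data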;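 further: plate controls were DMSO wells with enzyme for no effect and wells lacking enzyme for full effect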
Target sequence (Q9GZU7 76-261 limits assumed): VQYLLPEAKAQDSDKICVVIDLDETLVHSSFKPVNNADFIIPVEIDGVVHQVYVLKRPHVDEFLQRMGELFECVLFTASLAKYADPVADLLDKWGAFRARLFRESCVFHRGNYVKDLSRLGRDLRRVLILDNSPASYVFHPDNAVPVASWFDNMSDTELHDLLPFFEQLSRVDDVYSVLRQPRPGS
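Test system: SCP-1 phosphatase catalytic domain, residues 76-261; measured by: colorimetric phosphate reagent with accelerator and stabiliser, absorbance at 630 nm; timing: enzyme reaction 45 min at room temperature, colour 5 min, stabilisation 30 min; also added: Phosphorylated 17-residue peptide substrate; compound dosing: one concentration, 20 µM, with 1.0% DMSO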
SUMO1-SIM PPI: SUMO1-SIM interaction modulation. P63165. SUMO1 binding to a labelled peptide, TR-FRET, 1 h. inhibition, % at 20 µM. 0.33% of 360,000 active. AID 602429; in the data active means inhibition above about 37%
STEP inh: blocks human striatal-enriched tyrosine phosphatase | P54829 | AID 588621 | 0.25% of 360,000 active | recombinant STEP, OMFP fluorogenic substrate, fluorescence | inhibition, % at 20 µM;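 active means inhibition at 20 µM, scaled per plate between control wells, above about 37%, limit read from the data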;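 further: 0% = DMSO with enzyme and substrate and 100% = substrate only without enzyme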
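material = STEP tyrosine phosphatase | reagent = fluorogenic phosphatase substrate OMFP at 25 µM final | doses = single compound dose of 20 µM, 1% DMSO final | schedule = 20 min reaction, room temperature, in the dark | measured by = fluorescence, 480/540 nm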
DNMT1 block: blocks human DNA methyltransferase DNMT1; P26358; DNMT1 molecular beacon, Hinp1I cleavage, fluorescence; inhibition (reported as % activation of signal), % at 10 µM; 0.83% of 360,000 active; in the data active means inhibition above about 50%
DNMT1 interf DR: shows spectral interference in the DNMT1 beacon assay; shares compounds with DNMT1 block; molecular beacon fluorescence, spectral interference counter-screen; IC50, µM; 200 tested, under 10 active; AID 602382; call rule not given here
DNMT1 inh conf: confirmation of human DNMT1 inhibitors. 8% of 2,300 active. shares compounds with DNMT1 block. DNMT1 molecular beacon HinP1I cleavage, fluorescence. inhibition, % at 10 µM. AID 602385;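 active means average inhibition of at least 30% in the single-concentration confirmation test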
DNMT1 interf: shows spectral interference in the DNMT1 beacon assay. shares compounds with DNMT1 block. DNMT1 molecular beacon spectral interference counterscreen, fluorescence 485/520. activation (fluorescence interference), % at 10 µM. 1% of 2,300 active. AID 602387;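 active means activation of at least 30% at 10 µM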;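 further: DNMT1 catalytic domain with a HinP1I cleavage step and a FAM/dabcyl DNA beacon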
An asterisk follows results filed as active; . = no result shown. Hits are enriched below; roughly 1.7% of the tested compounds scored in any of these assays.

SMILES	LMPTP inh	CASP6 VEID inh	Scp-1 inhibitor	SUMO1-SIM PPI	STEP inh	DNMT1 block	DNMT1 inh conf	DNMT1 interf	others
CCc1ccc(N(CC(=O)NC(C)(C)C)C(=O)CCC(=O)Nc2ccccn2)cc1	-1	3	-9	-3	1	60*	1	-1
O=C(O)[C@H]1[C@H](CO)[C@H]2Cn3c(ccc(-c4cncnc4)c3=O)[C@H]2N1C(=O)C1CCC1	.	2	.	.	.	.	.	.
Cc1ccc(C)n1-c1cc([N+](=O)[O-])ccc1-n1ccnc1	0	2	-13	-26	3	-1	.	.
COc1ccc(N/C(=N\c2nc(C)cc(C)n2)NC(C)=O)cc1OC	0	.	-1	3	-1	-7	.	.
O=C(CN(Cc1ccc(Br)cc1)S(=O)(=O)c1ccccc1)NCc1ccccn1	-1	-1	4	-3	-1	87*	4	5
COc1ccc(C(CNC(=O)COc2ccccc2C#N)N2CCOCC2)cc1 (stereo not given)	1	.	-6	-3	-1	104*	6	8
Cc1ccc(-c2nnn(CC(=O)Nc3ccc4nn(-c5ccccc5)nc4c3)n2)o1	0	0	-2	10	-5	50*	0	0
O=C(COC(=O)c1ccc([N+](=O)[O-])s1)NNC(=O)c1ccccc1	-1	.	-10	25	0	48	.	.
CCc1nnc(NC(=O)c2ccc(-c3ccc(Cl)cc3)o2)s1	21	.	-6	1	1	68*	5	2
CCCCn1c(N)c(-c2nc3ccccc3o2)c2c([N+](=O)[O-])nn(CC)c(=O)c21	10	-1	3	1	7	56*	13	-6
N#Cc1ccccc1/C=N/Nc1nc(-c2ccccc2)c2cc(Br)ccc2n1	11	.	1	11	-7	73*	-1	-4
CCN(CC)S(=O)(=O)c1cccc(N=NC2=C(O)CCCC2=O)c1	1	.	2	-11	0	-6	.	.
O=C(CSc1nnnn1C1CCCCC1)N1CCN(C(=O)c2ccco2)CC1	0	3	-6	2	-2	-4	.	.
O=C(Cc1ccc(S(=O)(=O)N2CCCC2)s1)N1CCN(c2ccccc2)CC1	-1	-5	0	3	0	4	.	.
O=C(Cn1cc(COc2cc(F)cc(F)c2)nn1)c1ccc(O)cc1	0	5	-17	1	3	3	.	.
C=CCn1c(C)cc(-c2csc(NC(=O)C3CCN(c4ncnc5sc(C)c(C)c45)CC3)n2)c1C	1	-12	6	-1	1	65*	3	-7
C[C@@H]1CN([C@@H](C)CO)C(=O)c2cc(C#CCC3CCCC3)cnc2O[C@H]1CN(C)Cc1ccccn1	.	1	.	.	.	.	.	.
CN(CC(=O)Nc1cccc(F)c1)C(=O)c1ccc(N2C(=O)c3ccccc3C2=O)cc1	1	0	-2	-11	-3	21	.	.
CC(=O)Nc1ccc(OCc2cn(CC(=O)c3ccc(O)cc3)nn2)cc1	0	.	.	5	0	57*	4	-6
NC(=O)/C(=C\c1ccco1)NC(=O)c1ccco1	-1	6	.	-1	0	0	.	.
Cc1cc(NC(=O)CSc2nc3sc4c(c3c(=O)n2C)CCCC4)no1	0	.	3	2	0	56*	3	-10
COc1cc(/C=C2\C(=O)N(c3ccc(NC(C)=O)cc3)N=C2c2ccccc2)ccc1O	2	8	-1	-5	5	-4	.	.
COC(=O)c1ccccc1NC(=O)CCS(=O)(=O)c1ccc(Br)cc1	4	-3	80*	32	22	90*	95*	6	DNMT1 interf DR=>99
COc1ccc(NC(=O)c2ccccc2NC(=O)COc2ccccc2)cc1	0	.	-2	3	0	55*	2	-4
Cc1ccc2nc(-c3ccccc3)cn2c1	-1	.	-2	1	-1	2	.	.
SMILES	LMPTP inh	CASP6 VEID inh	Scp-1 inhibitor	SUMO1-SIM PPI	STEP inh	DNMT1 block	DNMT1 inh conf	DNMT1 interf	others
COc1cccc(C#Cc2ccc3c(c2)[C@H]2[C@H](CCN2C(=O)CC2CC2)[C@@H](CO)N3)c1	.	0	.	.	.	.	.	.
COc1ccc(/C=C(\C#N)c2nc3ccc(C)cc3[nH]2)cc1Oc1ccc(C(F)(F)F)cc1[N+](=O)[O-]	-2	.	-17	-3	-1	52*	5	-5
Cc1ccc2cc3c(N)c4c(C)ccc(C)c4nc3nc2c1	5	0	-7	-13	-7	72*	25	-8	DNMT1 interf DR=>99
Cc1cc(=O)oc2cc(NC(=O)c3cccc(Br)c3)ccc12	27	-1	49	-5	26	51*	2	0
O=C(N/N=C/c1ccc([N+](=O)[O-])o1)c1cc2c(ccc3ccccc32)o1	79*	0	94*	2	95*	85*	8	-9
CCCCCCCCN1[C@@H](CC(=O)OC)c2cc(F)ccc2S1(=O)=O	52*	1	-15	6	1	82*	3	5
COc1ccccc1/C=N/Nc1cc(C)nc2ccc(C)cc12	1	-1	3	7	0	3	.	.
CCc1nnc2n1N=C(c1ccc(OC)cc1)CS2	0	.	-7	-4	0	0	.	.
NC(=O)c1nsc(C(=O)N(c2ccccc2)C(C(=O)NCc2ccc(F)cc2)c2ccco2)c1N (stereo not given)	2	-1	-5	-4	-1	0	.	.
